Calls of active or inactive are those of the source. The calls are words filed in the database; no cut-off is given here.

The values below come from ChEMBL document CHEMBL4011617, “Ugi Reaction-Derived α-Acyl Aminocarboxamides Bind to Phosphatidylinositol 3-Kinase-Related Kinases, Inhibit HSF1-Dependent Heat Shock Response, and Induce Apoptosis in Multiple Myeloma Cells” (J Med Chem, 2017).

Test [1] concerns INA-6. Briefly: Inhibition of heat shock response in human INA-6 cells assessed as reduction in HSF-1 mediated upregulation of the heat shock protein HSP72 at 50 uM preincubated for 4 hrs followed by HSP90 inhibitor and HSR inducer NVP-AUY922 addition measured after 4 hrs by Western blot method. The test is classed as functional, cell-based. The method, boiled down: (§1)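 INA-6 myeloma cells pretreated with test compound for 4 h, then co-treated with the HSP90 inhibitor/HSR inducer NVP-AUY922 for a further 4 h. Cells harvested; HSP72, HSP27, HSF1 or phospho-HSF1 probed by Western blot with β-actin as loading control. DMSO-only cells were the negative control; NVP-AUY922-only cells were the positive control.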
Background: A western blot detects proteins with antibodies after separation by electrophoresis.

For test [2], the system named is INA-6. Briefly: Inhibition of heat shock response in human INA-6 cells assessed as reduction in HSF-1 mediated upregulation of the heat shock protein HSP72 at 50 uM preincubated for 4 hrs followed by HSP90 inhibitor and HSR inducer NVP-AUY922 addition measured after 4 hrs by ELISA. The test is classed as functional, cell-based. The method, boiled down: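 HSP72 quantified by ELISA in the same protein lysates used for Western blots. INA-6 cells received compound for 4 h, then NVP-AUY922 co-treatment for 4 h more to stimulate HSF1. DMSO-only and NVP-AUY922-only cells served as negative and positive controls.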
A general note: An ELISA detects its analyte on a solid surface through an enzyme-linked reagent.

The test system of test [3] is INA-6. The test is described as follows: Inhibition of heat shock response in human INA-6 cells assessed as reduction in HSF-1 mediated upregulation of the heat shock protein HSP27 at 50 uM preincubated for 4 hrs followed by HSP90 inhibitor and HSR inducer NVP-AUY922 addition measured after 4 hrs by Western blot method. The test is classed as functional, cell-based. The method, boiled down:
as §1

In test [4] the test system is INA-6. The test is described as follows: Inhibition of heat shock response in human INA-6 cells assessed as reduction in HSF-1 mediated upregulation of the heat shock protein HSP27 at 50 uM preincubated for 4 hrs followed by HSP90 inhibitor and HSR inducer NVP-AUY922 addition measured after 4 hrs by ELISA. It is filed as functional, cell-based.
Test [5] has as its system INA-6. The test is described as follows: Downregulation of NVP-AUY922-induced HSF-1 protein expression in human INA-6 cells at 50 uM preincubated for 4 hrs followed by NVP-AUY922 addition measured after 4 hrs by Western blot method. It is filed as functional, cell-based. The method in brief:
as §1

The target in test [6] is T1, Heat shock factor protein 1 (Homo sapiens) (UniProt Q00613).
T1 sequence (whole entry): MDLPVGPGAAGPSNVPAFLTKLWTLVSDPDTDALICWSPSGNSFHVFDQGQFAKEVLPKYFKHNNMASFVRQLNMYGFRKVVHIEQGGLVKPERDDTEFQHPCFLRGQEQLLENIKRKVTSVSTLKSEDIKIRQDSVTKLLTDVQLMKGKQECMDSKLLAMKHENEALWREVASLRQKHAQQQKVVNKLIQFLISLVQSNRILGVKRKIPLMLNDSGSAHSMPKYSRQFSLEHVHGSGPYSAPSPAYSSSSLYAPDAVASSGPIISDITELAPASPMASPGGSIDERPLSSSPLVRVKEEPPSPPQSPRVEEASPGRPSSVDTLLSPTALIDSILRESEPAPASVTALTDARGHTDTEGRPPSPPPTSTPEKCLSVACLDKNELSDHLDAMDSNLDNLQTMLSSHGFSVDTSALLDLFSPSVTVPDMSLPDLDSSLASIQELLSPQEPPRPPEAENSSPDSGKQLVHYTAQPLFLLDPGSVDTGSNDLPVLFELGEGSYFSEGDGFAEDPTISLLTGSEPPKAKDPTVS
Briefly: Inhibition of NVP-AUY922-induced HSF-1 phosphorylation at S326 residue in human INA-6 cells at 50 uM preincubated for 4 hrs followed by NVP-AUY922 addition measured after 4 hrs by Western blot method. It is filed as cell-based. The method, boiled down:
as §1

With `O=C(NCc1ccccc1)C(c1ccccc1Br)N(Cc1ccccc1)C(=O)/C=C/c1ccccc1` (racemic), in the test with INA-6 [1], the “heat shock response inhibition (active/not active)” value was “inactive”. The “HSP72 upregulation inhibition (active/not active)” value in the test with INA-6 [2] was “inactive”. The “activity call (active/not active) for inhibition of HSP27 upregulation” value with INA-6 [3] is “inactive”.
As to `CCCN(C(=O)/C=C/c1ccc(OC)cc1)C(C(=O)NC1CCCCC1)c1ccccc1Br` (racemic), the “heat shock response inhibition (active/not active)” value with INA-6 [1] and with INA-6 [4] was “Active” throughout. Moreover, the “HSP72 upregulation inhibition (active/not active)” value in the test on INA-6 [2] was “Active”. Further, the “activity call (active/not active) for inhibition of HSP27 upregulation” value with INA-6 [3] is “Active”. Besides, the outcome in the test on INA-6 [5] was Active. The inhibition entry in test [6] was “Active”.
For `O=C(NCCN1CCOCC1)C(c1ccccc1Br)N(Cc1ccccc1)C(=O)/C=C/c1ccc(Cl)cc1Cl` (racemic), the “heat shock response inhibition (active/not active)” value with INA-6 [1] and in the test with INA-6 [4] was “Active” each time. For the same compound, the “HSP72 upregulation inhibition (active/not active)” value with INA-6 [2] was “Active”. For the same compound, the “activity call (active/not active) for inhibition of HSP27 upregulation” value in the test with INA-6 [3] was “Active”. In the test with INA-6 [5], the outcome was Active. For the same compound, in test [6], the inhibition result is “Active”.
Take `C=CC(=O)N(CCOCCO)C(C(=O)NC(C)(C)C)c1ccccc1Br` (racemic): the “heat shock response inhibition (active/not active)” value in the test with INA-6 [1] was “inactive”. For the same compound, the “HSP72 upregulation inhibition (active/not active)” value with INA-6 [2] is “inactive”. Also, the “activity call (active/not active) for inhibition of HSP27 upregulation” value with INA-6 [3] was “inactive”.
Turning to `C/C=C/C(=O)N(Cc1ccco1)C(C(=O)NC1CCCCC1)c1ccccc1Br` (racemic), the “heat shock response inhibition (active/not active)” value in the test with INA-6 [1] was “inactive”. For the same compound, the “HSP72 upregulation inhibition (active/not active)” value in the test on INA-6 [2] is “inactive”. For the same compound, in the test on INA-6 [3], the “activity call (active/not active) for inhibition of HSP27 upregulation” value is “inactive”.
With `CN(C(=O)/C=C/c1ccccc1)C(C(=O)NCc1ccccc1)c1ccccc1Br` (racemic), the “heat shock response inhibition (active/not active)” value in the test on INA-6 [1] and in the test with INA-6 [4] was “Active” throughout. In the test on INA-6 [2], the “HSP72 upregulation inhibition (active/not active)” value was “Active”. Moreover, the “activity call (active/not active) for inhibition of HSP27 upregulation” value with INA-6 [3] is “Active”. For the same compound, the result in the test with INA-6 [5] was Active. The inhibition entry in test [6] was “Active”.
As for `CCCN(C(=O)/C=C/c1ccccc1)C(C(=O)NCCN1CCOCC1)c1ccccc1Br` (racemic), the “heat shock response inhibition (active/not active)” value with INA-6 [1] was “inactive”. For the same compound, in the test with INA-6 [2], the “HSP72 upregulation inhibition (active/not active)” value is “inactive”. For the same compound, the “activity call (active/not active) for inhibition of HSP27 upregulation” value in the test with INA-6 [3] was “inactive”.
`O=C(NCc1ccccc1)C(c1ccc(OCCBr)cc1)N(C(=O)CCc1ccccc1)C1CC1` (racemic): the “heat shock response inhibition (active/not active)” value with INA-6 [1] and in the test with INA-6 [4] was “Active” throughout. For the same compound, the “HSP72 upregulation inhibition (active/not active)” value in the test with INA-6 [2] was “Active”. The “activity call (active/not active) for inhibition of HSP27 upregulation” value in the test on INA-6 [3] was “Active”. The outcome in the test on INA-6 [5] was Active. Moreover, the inhibition entry in test [6] is “Active”.
With `O=C(NCc1ccccc1)C(c1ccc(Br)cc1)N(C(=O)CCc1ccccc1)C1CC1` (racemic), the “heat shock response inhibition (active/not active)” value in the test with INA-6 [1] and with INA-6 [4] was “Active” in each case. For the same compound, the “HSP72 upregulation inhibition (active/not active)” value in the test with INA-6 [2] was “Active”. Also, the “activity call (active/not active) for inhibition of HSP27 upregulation” value with INA-6 [3] is “Active”. Also, the result in the test on INA-6 [5] was Active. Further, in test [6], the inhibition result was “Active”.
With `O=C(NCCN1CCOCC1)C(c1ccccc1)N(Cc1ccccc1)C(=O)/C=C/c1ccc(Cl)cc1Cl` (racemic), the “heat shock response inhibition (active/not active)” value with INA-6 [1] and in the test on INA-6 [4] was “Active” each time. Also, in the test on INA-6 [2], the “HSP72 upregulation inhibition (active/not active)” value is “Active”. For the same compound, the “activity call (active/not active) for inhibition of HSP27 upregulation” value in the test on INA-6 [3] is “Active”. Also, the result in the test on INA-6 [5] was Active. The inhibition entry in test [6] was “Active”.
In the case of `NCCOCCOCCNCCOc1ccc(C(C(=O)NCc2ccccc2)N(C(=O)CCc2ccc(O)cc2)C2CC2)cc1` (stereo not given), the “HSP72 upregulation inhibition (active/not active)” value with INA-6 [2] is “inactive”. In addition, the “activity call (active/not active) for inhibition of HSP27 upregulation” value in the test on INA-6 [3] was “inactive”. For the same compound, the “heat shock response inhibition (active/not active)” value with INA-6 [4] is “inactive”.
Take `O=C(NCc1ccccc1)C(c1ccccc1)N(C(=O)/C=C/c1ccccc1)C1CC1` (racemic): the “heat shock response inhibition (active/not active)” value in the test with INA-6 [1] and with INA-6 [4] was “Active” each time. For the same compound, the “HSP72 upregulation inhibition (active/not active)” value with INA-6 [2] is “Active”. The “activity call (active/not active) for inhibition of HSP27 upregulation” value with INA-6 [3] was “Active”. In the test on INA-6 [5], the outcome was Active. For the same compound, the inhibition result in test [6] is “Active”.
Turning to `O=C(NCc1ccccc1)C(c1ccc(Br)cc1)N(C(=O)CCc1ccc(O)cc1)C1CC1` (racemic), the “heat shock response inhibition (active/not active)” value in the test on INA-6 [1] and in the test on INA-6 [4] was “Active” throughout. Moreover, the “HSP72 upregulation inhibition (active/not active)” value in the test with INA-6 [2] was “Active”. For the same compound, the “activity call (active/not active) for inhibition of HSP27 upregulation” value in the test with INA-6 [3] is “Active”. Also, the result in the test with INA-6 [5] was Active. In test [6], the inhibition result is “Active”.
Regarding `C=CC(=O)N(CCc1ccc(OC)c(OC)c1)C(C(=O)NCCCCC)c1ccccc1Br` (racemic), the “heat shock response inhibition (active/not active)” value in the test on INA-6 [1] and in the test on INA-6 [4] was “Active” throughout. For the same compound, the “HSP72 upregulation inhibition (active/not active)” value with INA-6 [2] is “Active”. The “activity call (active/not active) for inhibition of HSP27 upregulation” value with INA-6 [3] is “Active”. For the same compound, the outcome in the test with INA-6 [5] was Active. The inhibition result in test [6] was “Active”.
Take `C/C=C/C(=O)N(Cc1ccccc1Cl)C(C(=O)NC(C)(C)C)c1ccccc1Br` (racemic): the “heat shock response inhibition (active/not active)” value in the test with INA-6 [1] and with INA-6 [4] was “Active” in each case. In the test on INA-6 [2], the “HSP72 upregulation inhibition (active/not active)” value is “Active”. For the same compound, in the test with INA-6 [3], the “activity call (active/not active) for inhibition of HSP27 upregulation” value was “Active”. Besides, in the test with INA-6 [5], the outcome was Active. The inhibition entry in test [6] is “Active”.
